Experimental data as given in ChEMBL document CHEMBL5058577, “EUbOPEN Chemogenomics Library 2 (Multiplex)” (2022).

Tested on: HEK-293T
Assay: Multiplex assay against HEK293T
Format: toxicity, cell-based
Conditions: human
Summary of the method: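 Hoechst33342, BioTracker Green Microtubule Cytoskeleton Dye, MitoTracker Red and Annexin V Alexa Fluor 680 were added to live cells at seeding, and imaging on a CQ1 microscope at 37°C and 5% CO2 followed compound addition. Gating by CellPathfinder machine learning separated cells into Hoechst high-intensity objects or normal cells, then normal cells into healthy, pyknosed or fragmented nuclei, then pyknosed cells into mitotic or apoptotic. Per cents of healthy-nucleus cells are reported for the tubulin, mitochondrial-mass and membrane-permeability phenotypes.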

[1] = 12 h, 1 µM, compound concentration 1 uM, replicate 1
[2] = 12 h, 1 µM, compound concentration 1 uM, replicate 2
[3] = 12 h, 10 µM, compound concentration 10 uM, replicate 1
[4] = 12 h, 10 µM, compound concentration 10 uM, replicate 2
[5] = 24 h, 1 µM, compound concentration 1 uM, replicate 1
[6] = 24 h, 1 µM, compound concentration 1 uM, replicate 2
[7] = 24 h, 10 µM, compound concentration 10 uM, replicate 1
[8] = 24 h, 10 µM, compound concentration 10 uM, replicate 2
[9] = 48 h, 1 µM, compound concentration 1 uM, replicate 1
[10] = 48 h, 1 µM, compound concentration 1 uM, replicate 2
[11] = 48 h, 10 µM, compound concentration 10 uM, replicate 1
[12] = 48 h, 10 µM, compound concentration 10 uM, replicate 2

## CC(C)c1noc(N2CCC(COc3ccc(-c4ccc(S(C)(=O)=O)cc4)nc3)CC2)n1 [GSK-1292263]
[1]
  Population Apoptotic (%): 37%
  Population Fragmented Nuclei (%): 8%
  Population Healthy Nuclei (%): 78%
  Population Hoechst High Intensity Objects (%): 5%
  Population Membrane Permeable-Phenotype (%): 0%
  Population Mitochondria Different-Phenotype (%): 42%
  Population Mitotic Cells (%): 62%
  Population Normal (%): 94%
  Population Pyknosed Nuclei (%): 12%
  Population Tubulin-Different-Phenotype (%): 32%
  Total Cell Count: 440
[2]
  Population Apoptotic (%): 25%
  Population Fragmented Nuclei (%): 6%
  Population Healthy Nuclei (%): 86%
  Population Hoechst High Intensity Objects (%): 6%
  Population Mitochondria Different-Phenotype (%): 53%
  Population Mitotic Cells (%): 74%
  Population Normal (%): 93%
  Population Pyknosed Nuclei (%): 7%
  Population Tubulin-Different-Phenotype (%): 13%
  Total Cell Count: 522
[3]
  Population Apoptotic (%): 50%
  Population Fragmented Nuclei (%): 6%
  Population Healthy Nuclei (%): 71%
  Population Hoechst High Intensity Objects (%): 13%
  Population Membrane Permeable-Phenotype (%): 0%
  Population Mitochondria Different-Phenotype (%): 69%
  Population Mitotic Cells (%): 50%
  Population Normal (%): 86%
  Population Pyknosed Nuclei (%): 22%
  Population Tubulin-Different-Phenotype (%): 55%
  Total Cell Count: 311
[4]
  Population Apoptotic (%): 43%
  Population Fragmented Nuclei (%): 7%
  Population Healthy Nuclei (%): 78%
  Population Hoechst High Intensity Objects (%): 16%
  Population Mitochondria Different-Phenotype (%): 77%
  Population Mitotic Cells (%): 56%
  Population Normal (%): 83%
  Population Pyknosed Nuclei (%): 13%
  Population Tubulin-Different-Phenotype (%): 40%
  Total Cell Count: 279
[5]
  Population Apoptotic (%): 23%
  Population Fragmented Nuclei (%): 8%
  Population Healthy Nuclei (%): 78%
  Population Hoechst High Intensity Objects (%): 5%
  Population Membrane Permeable-Phenotype (%): 0%
  Population Mitochondria Different-Phenotype (%): 27%
  Population Mitotic Cells (%): 76%
  Population Normal (%): 94%
  Population Pyknosed Nuclei (%): 12%
  Population Tubulin-Different-Phenotype (%): 25%
  Total Cell Count: 545
[6]
  Population Apoptotic (%): 25%
  Population Fragmented Nuclei (%): 7%
  Population Healthy Nuclei (%): 82%
  Population Hoechst High Intensity Objects (%): 3%
  Population Mitochondria Different-Phenotype (%): 29%
  Population Mitotic Cells (%): 74%
  Population Normal (%): 96%
  Population Pyknosed Nuclei (%): 9%
  Population Tubulin-Different-Phenotype (%): 9%
  Total Cell Count: 608
[7]
  Population Apoptotic (%): 64%
  Population Fragmented Nuclei (%): 8%
  Population Healthy Nuclei (%): 79%
  Population Hoechst High Intensity Objects (%): 8%
  Population Membrane Permeable-Phenotype (%): 0%
  Population Mitochondria Different-Phenotype (%): 58%
  Population Mitotic Cells (%): 35%
  Population Normal (%): 91%
  Population Pyknosed Nuclei (%): 12%
  Population Tubulin-Different-Phenotype (%): 49%
  Total Cell Count: 384
[8]
  Population Apoptotic (%): 46%
  Population Fragmented Nuclei (%): 11%
  Population Healthy Nuclei (%): 74%
  Population Hoechst High Intensity Objects (%): 10%
  Population Mitochondria Different-Phenotype (%): 59%
  Population Mitotic Cells (%): 53%
  Population Normal (%): 89%
  Population Pyknosed Nuclei (%): 13%
  Population Tubulin-Different-Phenotype (%): 28%
  Total Cell Count: 354
[9]
  Population Apoptotic (%): 22%
  Population Fragmented Nuclei (%): 10%
  Population Healthy Nuclei (%): 81%
  Population Hoechst High Intensity Objects (%): 3%
  Population Membrane Permeable-Phenotype (%): 1%
  Population Mitochondria Different-Phenotype (%): 23%
  Population Mitotic Cells (%): 77%
  Population Normal (%): 96%
  Population Pyknosed Nuclei (%): 8%
  Population Tubulin-Different-Phenotype (%): 14%
  Total Cell Count: 865
[10]
  Population Apoptotic (%): 23%
  Population Healthy Nuclei (%): 83%
  Population Hoechst High Intensity Objects (%): 1%
  Population Mitochondria Different-Phenotype (%): 14%
  Population Mitotic Cells (%): 76%
  Population Normal (%): 98%
  Population Pyknosed Nuclei (%): 5%
  Population Tubulin-Different-Phenotype (%): 10%
  Total Cell Count: 882
[11]
  Population Apoptotic (%): 32%
  Population Fragmented Nuclei (%): 10%
  Population Healthy Nuclei (%): 79%
  Population Hoechst High Intensity Objects (%): 10%
  Population Membrane Permeable-Phenotype (%): 0%
  Population Mitochondria Different-Phenotype (%): 50%
  Population Mitotic Cells (%): 67%
  Population Normal (%): 89%
  Population Pyknosed Nuclei (%): 9%
  Population Tubulin-Different-Phenotype (%): 28%
  Total Cell Count: 506
[12]
  Population Apoptotic (%): 30%
  Population Fragmented Nuclei (%): 13%
  Population Healthy Nuclei (%): 78%
  Population Hoechst High Intensity Objects (%): 5%
  Population Mitochondria Different-Phenotype (%): 37%
  Population Mitotic Cells (%): 69%
  Population Normal (%): 94%
  Population Pyknosed Nuclei (%): 8%
  Population Tubulin-Different-Phenotype (%): 18%
  Total Cell Count: 595
